Compound activity from PubChem.
STEP block: blocks human striatal-enriched tyrosine phosphatase. P54829. inhibition, % at 20 µM. recombinant STEP, OMFP fluorogenic substrate, fluorescence. 360,000 compounds, 0.25% hits;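 active means inhibition at 20 µM, scaled per plate between control wells, above about 37%, limit read from the data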
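medium = Bis-Tris buffer pH 6.0, 2.5 mM DTT, 0.005% Tween 20 | test system = STEP (striatal-enriched tyrosine phosphatase) enzyme, cell-free | measure = normalized % inhibition | compound dosing = 20 µM, 1% DMSO | also added = 25 µM OMFP | schedule = reaction 20 min, ambient temperature | measured by = fluorescence read at 480 nm ex / 540 nm em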
LMPTP inh: LMPTP (human) inhibition; AID 651560; inhibition, % at 20 µM; recombinant LMPTP-A, OMFP fluorogenic substrate, fluorescence intensity; 360,000 compounds, 0.22% hits;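 active means compounds that cut the enzyme signal by at least half of the control window in the single-dose screen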
Target sequence (P24666 whole entry, looked up): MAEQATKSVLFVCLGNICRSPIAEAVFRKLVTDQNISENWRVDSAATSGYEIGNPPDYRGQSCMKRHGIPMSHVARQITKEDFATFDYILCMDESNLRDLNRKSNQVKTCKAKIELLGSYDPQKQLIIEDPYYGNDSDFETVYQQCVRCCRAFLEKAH
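Test system – LMPTP-A enzyme · Amount – LMPTP-A at 0.625 nM final in the reaction · Buffer or medium – Bis-Tris pH 6.0, DTT, detergent · Reagent – OMFP 400 µM · Doses – single 20 µM dose · Schedule – reaction 50 min, room temperature, dark · Detection – fluorescence intensity of OMFP turnover product · Evaluation – percent inhibition versus substrate-only and uninhibited controls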
SUMO1-SIM PPI: SUMO1-SIM interaction modulation; inhibition, % at 20 µM; SUMO1 binding to a labelled peptide, TR-FRET, 1 h; P63165; 360,000 compounds, 0.33% hits; AID 602429; in the data active means inhibition above about 37%
Target sequence (P63165 whole entry, looked up): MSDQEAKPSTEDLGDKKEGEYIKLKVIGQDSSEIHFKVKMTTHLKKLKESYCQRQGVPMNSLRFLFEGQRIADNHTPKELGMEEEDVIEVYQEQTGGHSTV
DNMT1 inh: inhibitors of human DNMT1; DNMT1 molecular beacon, Hinp1I cleavage, fluorescence; inhibition (reported as % activation of signal), % at 10 µM; 360,000 compounds, 0.83% hits; AID 588458; in the data active means inhibition above about 50%
Scp1 inh: Scp-1 (human) phosphatase inhibition; Recombinant Scp1, phosphopeptide, malachite green phosphate absorbance; Q9GZU7; 340,000 compounds, 0.88% hits; AID 493091; inhibition, % at 20 µM;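 active means inhibition above about 50% at 20 µM, limit read from the data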
Target sequence (Q9GZU7 76-261 limits assumed): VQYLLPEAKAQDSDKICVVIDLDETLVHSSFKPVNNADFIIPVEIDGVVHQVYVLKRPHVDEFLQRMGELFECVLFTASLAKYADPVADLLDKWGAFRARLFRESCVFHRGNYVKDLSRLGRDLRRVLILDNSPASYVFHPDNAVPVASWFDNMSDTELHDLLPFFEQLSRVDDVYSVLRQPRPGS
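assay system = SCP-1 phosphatase catalytic domain, residues 76-261 | buffer or medium = 50 mM Tris acetate pH 5.5, 0.005% Tween-20, 10 mM MgCl2 | incubation = enzyme reaction 45 min at room temperature, colour 5 min, stabilisation 30 min | signal = Phosphate-binding colour reagent, absorbance read at 630 nm | measure = % inhibition at 20 µM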
A number is an active result. An excerpt weighted towards active compounds, which were near 1.7% of everything screened.

Screening N#Cc1ccc(NC(=O)c2sc3cc(C(F)(F)F)cnc3c2-c2cccs2)cc1 returned STEP block inactive, LMPTP inh inactive, SUMO1-SIM PPI 55.9, DNMT1 inh inactive and Scp1 inh inactive.
For Cc1ccc(N2C(=S)SC3CS(=O)(=O)CC32)cc1 (stereo unspecified) the results were STEP block inactive, LMPTP inh inactive, SUMO1-SIM PPI 47.1, DNMT1 inh inactive and Scp1 inh inactive.
Screening Cc1cc(N/N=C/c2ccccc2O)nc(-c2ccccc2O)n1 returned STEP block inactive, LMPTP inh inactive, SUMO1-SIM PPI 42.3, DNMT1 inh inactive and Scp1 inh inactive.
For O=C(CN1C(=O)NC2(CCCCC2)C1=O)NCCCSc1ccccc1 the results were STEP block inactive, LMPTP inh inactive, SUMO1-SIM PPI inactive, DNMT1 inh inactive and Scp1 inh inactive.
Screening COc1ccc(CNC[C@@H](CCCCN(C)Cc2ccc(OC)cc2)N2C[C@H](c3ccccc3)N(CCc3ccc(Cl)c(Cl)c3)C(=O)C2=O)cc1 returned STEP block inactive, LMPTP inh 56.7, SUMO1-SIM PPI inactive, DNMT1 inh inactive and Scp1 inh inactive.
For O=C1C=C(NCCc2cc(Br)c(O)c(Br)c2)C(=O)c2ncccc21 the results were STEP block 45.6, LMPTP inh inactive, SUMO1-SIM PPI 41.5, DNMT1 inh 92.0 and Scp1 inh inactive.
Cc1ccc(NC(=O)N/C=C/c2ccco2)c(C)c1 was read as STEP block inactive, LMPTP inh inactive, SUMO1-SIM PPI inactive, DNMT1 inh inactive and Scp1 inh inactive.
Screening Cc1nnc(NS(=O)(=O)c2ccc(F)cc2)s1 returned STEP block inactive, LMPTP inh inactive, SUMO1-SIM PPI inactive, DNMT1 inh inactive and Scp1 inh inactive.
`CCn1cc(/C=C/c2cc[n+](C)cc2)c2ccccc21` gave STEP block inactive, LMPTP inh inactive, SUMO1-SIM PPI inactive, DNMT1 inh inactive and Scp1 inh 67.5.
Screening O=C(COc1ccccc1Cl)NCc1ccco1 returned STEP block inactive, LMPTP inh inactive, SUMO1-SIM PPI inactive, DNMT1 inh inactive and Scp1 inh inactive.
For CC(=O)C[C@@H](O)CC(=O)[C@@H]1OC(=O)CCCCCCCc2ccccc21 the results were STEP block inactive, LMPTP inh inactive, SUMO1-SIM PPI inactive, DNMT1 inh inactive and Scp1 inh inactive.
For CCCC1=NN2C(=N)/C(=C\c3cc(C)n(-c4cccc(C)c4)c3C)C(=O)N=C2S1 the results were STEP block inactive, LMPTP inh inactive, SUMO1-SIM PPI inactive, DNMT1 inh 56 and Scp1 inh inactive.
Screening CC(=O)Nc1ccc(-c2ccnc3c2CC(C(=O)Nc2cccc(Oc4ccccc4)c2)O3)cc1 (stereo unspecified) returned STEP block inactive, LMPTP inh inactive, SUMO1-SIM PPI inactive and DNMT1 inh inactive.
For Cc1ccc(N2NC(=O)/C(=C/c3ccc(-c4ccc(Cl)c(C(=O)O)c4)o3)C2=O)cc1 the results were STEP block inactive, LMPTP inh inactive, SUMO1-SIM PPI inactive, DNMT1 inh inactive and Scp1 inh inactive.
Screening Cn1c(=O)c2cc(S(=O)(=O)NC(C(=O)Nc3cccnc3)c3ccccc3)ccc2n(C)c1=O (stereo unspecified) returned STEP block inactive, LMPTP inh inactive, SUMO1-SIM PPI inactive, DNMT1 inh inactive and Scp1 inh inactive.
Screening CCn1c2ccccc2nc2cc3c(cc21)c(Cl)c(=O)c1ccccc13 returned STEP block inactive, LMPTP inh inactive, SUMO1-SIM PPI inactive and DNMT1 inh 61.
`Cc1cc(C)c(S(=O)(=O)/N=C2\C=C(Nc3ccc(C(=O)O)cc3)C(=O)c3ccccc32)c(C)c1` gave STEP block inactive, LMPTP inh inactive, SUMO1-SIM PPI 57.7, DNMT1 inh inactive and Scp1 inh inactive.
Screening Cc1ccc(C(=O)c2ccccc2C(=O)OCC(=O)NC(=O)NC(C)(C)C)cc1 returned STEP block inactive, LMPTP inh inactive, SUMO1-SIM PPI 45, DNMT1 inh inactive and Scp1 inh inactive.
For CN1CCN(C(=O)c2ccc(S(=O)(=O)c3ccc(Br)cc3)cc2)CC1 the results were STEP block inactive, LMPTP inh inactive, SUMO1-SIM PPI inactive, DNMT1 inh inactive and Scp1 inh inactive.
For COc1cc(NS(=O)(=O)c2ccc(-c3ccc(=O)[nH]n3)o2)cc(OC)c1OC the results were STEP block inactive, LMPTP inh inactive, SUMO1-SIM PPI inactive, DNMT1 inh inactive and Scp1 inh inactive.
Screening O=C(N/N=C/c1ccc(O)c(Br)c1)c1cc2c(ccc3ccccc32)o1 returned STEP block inactive, LMPTP inh inactive, SUMO1-SIM PPI inactive, DNMT1 inh inactive and Scp1 inh inactive.
For O=C1CC(c2ccc(O)c(O)c2)Oc2c1ccc(O)c2O (stereo unspecified) the results were STEP block inactive, LMPTP inh 60, SUMO1-SIM PPI inactive, DNMT1 inh inactive and Scp1 inh 53.
For CCCCn1c(NC(=O)c2ccc(Br)o2)c(S(=O)(=O)c2ccccc2)c2nc3ccccc3nc21 the results were STEP block inactive, LMPTP inh inactive, SUMO1-SIM PPI 47, DNMT1 inh inactive and Scp1 inh inactive.
CCN1C(c2ccccc2)=C(c2ccccc2)S/C1=C\C=C1/SC(=S)N(C)C1=O was read as STEP block inactive, LMPTP inh inactive, SUMO1-SIM PPI inactive, DNMT1 inh inactive and Scp1 inh inactive.
CC(C)C(=O)N1CCCCCCN1C(=O)C(C)C was read as STEP block inactive, LMPTP inh inactive, SUMO1-SIM PPI inactive and DNMT1 inh inactive.
For CCCCn1c(N)c(N(CCC(C)C)C(=O)COC(=O)c2ccc3ccccc3c2)c(=O)[nH]c1=O the results were STEP block inactive, LMPTP inh inactive, SUMO1-SIM PPI inactive, DNMT1 inh inactive and Scp1 inh inactive.
`O=C(C=Cc1ccco1)c1ccco1` gave STEP block inactive, LMPTP inh inactive, SUMO1-SIM PPI inactive, DNMT1 inh inactive and Scp1 inh inactive.
Cc1cc(N2CCC(C)CC2)nc2cccc(O)c12 was read as STEP block inactive, LMPTP inh 62, SUMO1-SIM PPI inactive, DNMT1 inh inactive and Scp1 inh inactive.
Screening O=C(CSc1ccc(-c2ccncc2)nn1)c1ccc(Cl)cc1 returned STEP block inactive, LMPTP inh inactive, SUMO1-SIM PPI 50.7, DNMT1 inh inactive and Scp1 inh inactive.
Screening N=C1S/C(=C\c2ccc(-c3ccccc3C(=O)O)o2)C(=O)N1c1ccc2c(c1)OCO2 returned STEP block inactive, LMPTP inh inactive, SUMO1-SIM PPI inactive, DNMT1 inh inactive and Scp1 inh 53.
O=C(CCS(=O)(=O)c1ccc(Cl)cc1)Nc1ccccc1Br was read as STEP block inactive, LMPTP inh inactive, SUMO1-SIM PPI inactive, DNMT1 inh inactive and Scp1 inh inactive.
For Cc1ccc(NC(=O)c2cccc(NC(=O)/C=C/c3ccco3)c2)cc1C the results were STEP block inactive, LMPTP inh inactive, SUMO1-SIM PPI inactive, DNMT1 inh inactive and Scp1 inh inactive.
